Assay results gathered from unrelated publications.
CDK2 with cyclin A2: Cyclin-dependent kinase 2, with cyclin A2 (CDK2, Homo sapiens, UniProt P24941)
ST14: Suppressor of tumorigenicity 14 protein (ST14, Homo sapiens, UniProt Q9Y5Y6)

With `CC(=O)Nc1c(N)nc(SCC(=O)NN)[nH]c1=O` the inhibition was 14.6% (CDK2 with cyclin A2; enzyme activity, inhibitor; 5 nM).
For `C=CC[C@H](NC(=O)[C@H](Cc1cscn1)NC(=O)CCc1ccccc1)C(=O)N[C@@H](CCCNC(=N)N)C(=O)c1nc2ccccc2s1`, the remaining activity was 41% (ST14; enzyme activity, inhibitor; 0.1 µM).
`CNC(=O)c1cc(Oc2ccc(NC(=O)Nc3ccc(Cl)c(C(F)(F)F)c3)cc2)ccn1` gave an inhibition of 74% (CDK2 with cyclin A2; enzyme activity, inhibitor; 0.5 µM).
With `Cc1cc([C@@H](C)Nc2ccccc2C(=O)O)c2nc(N3CCC(F)(F)CC3)c(C#N)c(=O)n2c1` the remaining binding was 98% (Cyclin-dependent kinase 2 (CDK2, Homo sapiens, UniProt P24941); binding, competition with immobilised ligand; 10 µM).
With `CC(C)(C)c1ccc(C[C@H](NC(=O)[C@H](Cc2cscn2)NC(=O)CCc2ccccc2)C(=O)N[C@@H](CCCNC(=N)N)C(=O)c2nc3ccccc3s2)cc1` the remaining activity was 80% (ST14; enzyme activity, inhibitor; 0.1 µM).
`COc1cc(-c2cncc3c2CN(C)Cc2cc(N4CCNCC4)ccc2-3)cc(OC)c1OC` has a remaining activity of 102% (Angiopoietin-1 receptor (TEK, Homo sapiens, UniProt Q02763, Y897S); enzyme activity, inhibitor; 1 µM).
With `N=C(N)NCCC[C@H](NC(=O)C1(NC(=O)[C@H](Cc2cscn2)NC(=O)CCc2ccccc2)CC1)C(=O)c1nc2ccccc2s1` the remaining activity was 19% (ST14; enzyme activity, inhibitor; 0.1 µM).
With `C=CC(=O)N1CCC(COCC(=O)N2CCN(c3nc(-c4cnc(N)nc4C(F)F)nc(N4CCOC[C@@H]4C)n3)CC2)CC1` the remaining binding was 100% (Mitogen-activated protein kinase kinase kinase kinase 1 (MAP4K1, Homo sapiens, UniProt Q92918); binding, competition with immobilised ligand; 1 µM).
`CC(=O)Nc1c(N)nc(SCC(=O)N/N=C/c2ccc([N+](=O)[O-])cc2)[nH]c1=O` has an inhibition of 15% (CDK2 with cyclin A2; enzyme activity, inhibitor; 10 nM).
`CNc1ncc2c(/C=C/C(=O)N3CCC(OC)CC3)nn(Cc3cccc(C(F)(F)F)c3)c2n1` has a remaining activity of 98% (Angiopoietin-1 receptor (TEK, Homo sapiens, UniProt Q02763); enzyme activity, inhibitor, radiometric; 1 µM).
